Most compounds without a hit are left out; they make up all but 6.4% or so of the library.
PLK1 kinase inh = human PLK1 kinase inhibitors, primary screen, biochemical, TR-FRET; inhibition, % at 10 µM; Serine/threonine-protein kinase PLK1 (Homo sapiens), P53350; 97,000 tested, 0.53% active; recombinant PLK1 kinase, TR-FRET peptide phosphorylation;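 active means inhibition of 50% or more in the single-concentration screen; inactive means inhibition below 50%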;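 further: 0% = DMSO max control and 100% = H-89 dihydrochloride min control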
Target sequence (P53350 whole entry, looked up): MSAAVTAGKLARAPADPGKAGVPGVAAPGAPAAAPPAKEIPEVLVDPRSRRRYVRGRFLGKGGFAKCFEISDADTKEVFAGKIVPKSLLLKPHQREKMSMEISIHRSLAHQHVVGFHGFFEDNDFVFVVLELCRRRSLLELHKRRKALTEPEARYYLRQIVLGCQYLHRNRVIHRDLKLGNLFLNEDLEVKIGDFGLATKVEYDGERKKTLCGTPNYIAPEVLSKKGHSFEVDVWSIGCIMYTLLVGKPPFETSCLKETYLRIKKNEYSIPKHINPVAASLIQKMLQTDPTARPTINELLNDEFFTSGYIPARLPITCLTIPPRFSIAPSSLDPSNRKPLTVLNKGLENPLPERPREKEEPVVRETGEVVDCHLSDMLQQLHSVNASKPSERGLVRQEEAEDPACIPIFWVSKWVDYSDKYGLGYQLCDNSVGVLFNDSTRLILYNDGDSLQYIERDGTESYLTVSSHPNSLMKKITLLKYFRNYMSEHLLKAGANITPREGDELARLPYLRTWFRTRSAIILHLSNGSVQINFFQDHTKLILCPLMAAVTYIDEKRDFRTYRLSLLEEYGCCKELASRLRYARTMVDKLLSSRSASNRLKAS
HIV Rev-RRE inh = HIV-1 Rev-RRE binding inhibitors, primary screen, biochemical, FRET, protein-RNA interaction | inhibition, % at 8 µM | Rev peptide-RRE RNA binding | AID 704, 2007 | 97,000 tested, 0.79% active | P05866;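 active means inhibition above the screen-wide mean plus 3 SD, cut at about 35% in these data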;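 further: 0% = median DMSO wells and 100% = median Neomycin B control wells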
Target sequence (P05866 whole entry, looked up): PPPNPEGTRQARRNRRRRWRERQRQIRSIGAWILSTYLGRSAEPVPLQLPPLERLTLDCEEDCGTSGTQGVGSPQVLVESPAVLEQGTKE
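Test system – labelled RRE RNA duplex and labelled Rev peptide · Reagent – labelled Rev peptide · Doses – one concentration, 8 µM nominal · Incubation – 5 + 15 min at 25 °C · Signal – FRET fluorescence readout · Read-out basis – % inhibition of FRET ratio versus controls · Control set – DMSO wells as 0% and neomycin B wells as 100% inhibition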
PostGolgi ctrl = growth inhibition of yeast control strain, primary screen, counter-screen for post-Golgi transport modulator project | efflux-deficient yeast background strain, growth absorbance A615, 16 h | inhibition, % at 10 µM | 98,000 tested, 5% active | AID 738, 2007
Plk1 PBD FP = Plk1 polo box domain binding inhibitors, primary screen, biochemical, fluorescence polarization. Plk1 PBD phosphopeptide binding. AID 693, 2007. Serine/threonine-protein kinase PLK1 (Homo sapiens), P53350. inhibition, %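 (tested at about 20 µM)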. 97,000 tested, 0.13% active; in the data active means inhibition above about 34%, passing the limit was not always enough
PostGolgi yeast = phenotypic screen on post-Golgi transport, primary screen; post-Golgi transport phenotypic cell assay; inhibition, % at 10 µM; 98,000 tested, 0.9% active;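 further: yeast cells grown in 1536-well plates; yeast grown about 18 h at 30C before absorbance read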
EphB4 ephrin blk = EphB4-ephrin-B2 interaction antagonists, primary screen, biochemical, TNYL-RAW peptide probe, fluorescence polarization | inhibition, % at 7 µM | Ephrin type-B receptor 4 (Homo sapiens), P54760 | 97,000 tested, 0.15% active | EphB4 LBD / TNYL-RAW-Alexa532 peptide | AID 720, 2007;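 active means inhibition above the screen-wide mean inhibition plus 3 SD, cut at about 15% in these data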;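 further: 0% = DMSO wells and 100% = excess unlabeled TNYL-RAW peptide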
Active calls of the source: *; · = not tested or not shown; [ ] = another dose, or the depositor's remark. Unless noted, no stated cut-off is given here; in the data, active means inhibition above about 30%; inactive means the rest.

SMILES	PLK1 kinase inh	HIV Rev-RRE inh	PostGolgi ctrl	Plk1 PBD FP	PostGolgi yeast	EphB4 ephrin blk
COC(=O)c1sccc1-c1ccc(C(=O)Nc2cccc(Cl)c2)o1	-13.8	11.1	45.7*	17.2	-1.9	-3.3
Cc1cc(Cl)c(S(=O)(=O)N2CCCCCC2)cc1OCC(N)=O	-6.3	2.2	17.3	0.1	-4.2	7.9
CCOC(=O)Cc1c(C)c2ccc(N(CC)CC)cc2oc1=O	-4.1	10.5	0.8	5.1	45.6*	0.7
Cc1ccc(=O)n(C(C(=O)NCc2ccco2)C(=O)c2ccc(F)cc2)c1 (centres undefined)	-8.2	-0.8	-4.3	-24.7	-8.5	-16.6
O=c1[nH]c2ccc(Br)cc2c(-c2ccccc2)c1N1CCOCC1	-4.6	8.8	12.7	3.4	-1.3	5.2
Cc1ccsc1C1NC(=O)c2c(sc3c2CCCC3)N1 (centres undefined)	·	·	-5.8	·	-6.4	·
CCOc1ccccc1-n1c(SCC(=O)NC(C)CC)nnc1-c1ccoc1C (centres undefined)	-9.3	-3.9	-1.3	8.3	9.6	-2.5
Cn1c(=O)c2c(nc(SCC(=O)OCc3ccccc3)n2C)n(C)c1=O	-15.7	0.4	33.9*	8.2	0.3	-7.2
COc1cc(SC)ccc1C(=O)NCc1ccc(C)cc1	-13.7	8.8	23.7	7.0	44.2*	-4.1
O=C(Nc1ccncc1)c1ccccc1F	22.7	11.8	42.4*	11.6	-7.4	0.1
COc1cccc(-c2nc(NC(C)C)c3ccccc3n2)c1O	2.1	0.8	75.3*	-5.6	-4.5	6.9
COc1cc(OC)cc(C(=O)NCCN2CCOCC2)c1	-11.4	8.3	-6.3	-4.1	4.2	6.2
O=C(NCC(=O)N(Cc1ccccc1)C(C(=O)NC1CCCC1)c1ccncc1)c1ccco1 (centres undefined)	-10.0	2.6	·	14.2	·	-4.2
COC(=O)c1ccc(-n2nnnc2SCc2nn[nH]n2)cc1	-9.8	6.7	5.4	-31.0	2.6	0.4
COc1cc(C)ccc1OCCCON1C(=O)CCC1=O	0.2	2.1	-3.2	15.6	2.0	2.6
O=C(Nc1ccc2c(c1)OCCO2)c1cc2sccc2n1Cc1ccccc1	-11.6	3.3	-0.4	-34.4	-1.7	-4.5
Cc1cc(C)c2c3c(sc2n1)C(c1cccc(F)c1)C(C#N)=C(N)O3 (centres undefined)	-7.4	13.7	73.7*	26.3	19.2	-2.4
CSCC[C@H](NC(=O)C1CCN(S(=O)(=O)c2ccc(C)cc2)CC1)C(=O)NCc1ccco1	-6.3	5.5	30.9*	1.7	-1.3	-3.4
CN(C)CCNC(=O)Cn1nc(C(F)F)cc1C1CC1	-13.4	5.8	31.6*	-6.2	-3.2	3.3
C/C(=N\Nc1ccc([N+](=O)[O-])cc1)c1cccc(N)c1	-4.0	13.3	5.4	-5.3	31.4*	-4.0
CCOC(=O)Cc1csc(NC(=O)COc2ccc(N(C)S(=O)(=O)c3cccs3)cc2)n1	·	·	11.8	·	1.4	·
Cc1cccc(NC(=O)c2cc(NC(=O)C3CCCCC3C(=O)O)ccc2N2CCCCC2)c1 (centres undefined)	·	·	23.1	·	-0.6	·
CC1(C)Oc2ccc(NC(=O)c3ccco3)cc2O1	-4.4	10.1	9.2	16.2	7.0	2.8
CCn1c(Cc2ccccc2)nnc1SCC(=O)Nc1ccc(OC)cc1	10.7	-0.2	·	-0.7	·	1.9
CN1CCCc2cc3c(C(F)(F)F)cc(=O)oc3nc21	-18.8	70.9*	9.0	-10.6	11.1	0.5
SMILES	PLK1 kinase inh	HIV Rev-RRE inh	PostGolgi ctrl	Plk1 PBD FP	PostGolgi yeast	EphB4 ephrin blk
CCOC(CNC(=O)c1cccn2c(=O)c3cc(Cl)ccc3nc12)OCC	-2.6	1.2	21.7	-4.0	-4.3	3.3
CCOC(=O)C(CSCC(=O)c1ccc(Cl)cc1)NC(=O)OC(C)(C)C (centres undefined)	-8.6	9.8	-7.7	-11.2	-6.0	1.9
CC1CC(C)CN(c2ncc3c(n2)CC(c2ccccc2)CC3=O)C1 (centres undefined)	3.0	3.3	50.0*	-15.0	5.0	-0.1
O=C(CCSc1nnc(-c2ccncc2)o1)Nc1ccccc1	-7.4	-0.2	2.8	9.1	1.4	-8.1
CC(=O)NC1C(=O)Nc2c1cccc2C(F)(F)F (centres undefined)	-11.5	6.7	-0.8	-4.1	1.7	0.4
Cc1ccc(/C=C2\CCC3=C2OC(N)=C(C#N)C3c2ccc(C)cc2)cc1 (centres undefined)	-9.3	138.4*[fluorescence artefact?]	17.0	-120.2	-1.3	-2.5
CC(=O)NCCn1c(SCc2ccccc2F)nc2ccccc2c1=O	-6.3	6.0	5.0	-7.0	0.3	8.3
O=C(O)c1ccc(N2Cc3ccccc3C2)cc1O	43.5	2.9	10.5	-8.3	1.0	0.5
CCOC(=O)N1CCC(n2c(SCC(=O)NCCC3=CCCCC3)nc3ccccc3c2=O)CC1	-5.0	6.1	16.8	-9.4	-13.6	15.4*
O=C(COc1cccc(Oc2ccccc2)c1)Nc1ccc(SC(F)F)cc1	-4.1	-1.6	10.5	-4.2	13.4	-0.6
Cc1ccc(N(Cc2ccc([N+](=O)[O-])cc2)C(=O)c2ccco2)cc1	-5.8	11.8	34.6*	20.1	11.9	-3.4
COc1ccc2cc3cc(C(=O)NCC4COc5ccccc5O4)oc3nc2c1 (centres undefined)	-14.8	7.1	5.7	-4.3	-3.3	-2.5
N#CC(c1ccc(Cl)cc1)c1ccc2c(C(F)(F)F)cc(C(F)(F)F)nc2n1 (centres undefined)	-6.3	-0.4	91.1*	32.5	81.8*	0.3
O=C(COc1ccc(Cl)cc1Cl)NCCSc1ccc(Cl)cc1	4.8	14.8	43.1*	-4.4	-0.7	-7.0
Cc1nn2c(N3CCN(C(=O)c4ccco4)CC3)cc(C(C)(C)C)nc2c1-c1ccccc1	-14.8	9.6	90.7*	-12.8	9.7	1.3
COc1ccc(C2C(C(C)=O)=C(C)Nc3ncnn32)cc1OC (centres undefined)	-8.5	4.9	1.4	-11.3	-1.8	4.7
Cc1ccc(NC(=O)c2nn(C34CC5CC(CC(C5)C3)C4)cc2[N+](=O)[O-])cc1	-3.1	11.6	60.9*	-7.7	79.4*	-2.5
Cc1ccc2c(C)nc(Nc3nc(CSc4nc5ccccc5[nH]4)cc(=O)[nH]3)nc2c1	-0.2	8.9	18.6	-1.7	2.4	6.5
C=CCn1c(SCc2c(F)cccc2Cl)nnc1-c1ccco1	-12.1	4.7	6.8	13.6	-3.6	2.4
CC(=O)c1c(C(C)=O)c(C)n(-c2nc(-c3ccc(Br)cc3)c(C)s2)c1C	-8.5	12.5	56.2*	-8.1	-9.3	4.8
Cc1occc1C(=O)n1nnc2ccccc21	-12.4	3.2	31.9*	12.8	7.1	-3.6
NS(=O)(=O)c1ccc(N2N=C(c3ccccc3)CC2c2ccc(F)cc2)cc1 (centres undefined)	-4.4	6.8	50.2*	-3.6	14.0	4.8
CCCc1cc(=O)n2[nH]c(C)c(-c3ccccc3)c2n1	·	·	-4.0	·	-4.4	·
COc1cc(S(=O)(=O)NC2CCCCC2)ccc1Cl	-6.2	4.7	13.2	-20.4	1.4	-2.7
